# Reference: ChEMBL document CHEMBL3112482, “Nonclassical antifolates, part 5. Benzodiazepine analogs as a new class of DHFR inhibitors: synthesis, antitumor testing and molecular modeling study” (Eur J Med Chem, 2014)
# Assays:
# [1] = Growth inhibition of human UO31 cells at 10 uM after 48 hrs; format: functional; conditions: UO-31, 48 h, read-out: GI
# Method in brief: (§1)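 NCI 60-cell-line disease-oriented human tumor panel, single-dose primary screen at 10 µM. Data given as mean-graph percent growth of treated cells, reported as percent growth inhibition (GI %).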
# [2] = Growth inhibition of human UACC257 cells at 10 uM after 48 hrs; format: functional; conditions: UACC-257, 48 h, read-out: GI; method in brief: as §1
# [3] = system: A549; assay: Growth inhibition of human A549 cells at 10 uM after 48 hrs; format: functional; conditions: A549, 48 h, read-out: GI
# Method in brief: (§2)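 Single-dose primary screen in the NCI 60 human tumour cell line panel, run at the NCI facility. The panel covers nine subpanels: leukaemia, non-small cell lung, colon, CNS, melanoma, ovarian, renal, prostate and breast. Read-out was percent growth of treated cells, shown as a mean graph and reported as percent growth inhibition.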
# [4] = system: SNB-75; assay: Growth inhibition of human SNB75 cells at 10 uM after 48 hrs; format: functional; conditions: SNB-75, 48 h, read-out: GI; method in brief: as §1
# [5] = Cytotoxicity against human renal cancer cells at 10 uM after 48 hrs; format: functional; conditions: Cancer cell lines
# [6] = Growth inhibition of human Hs 578T cells at 10 uM after 48 hrs; format: functional; conditions: read-out: GI; method in brief: as §2
# [7] = system: IGROV-1; assay: Growth inhibition of human IGROV1 cells at 10 uM after 48 hrs; format: functional; conditions: IGROV-1, 48 h, read-out: GI; method in brief: as §2
# [8] = system: SK-OV-3; assay: Growth inhibition of human SKOV3 cells at 10 uM after 48 hrs; format: functional; conditions: SK-OV-3, 48 h, read-out: GI; method in brief: as §1
# [9] = system: NCI-H322M; assay: Growth inhibition of human NCI-H322M cells at 10 uM after 48 hrs; format: functional; conditions: read-out: GI; method in brief: as §2
# [10] = system: NCI-H23; assay: Growth inhibition of human NCI-H23 cells at 10 uM after 48 hrs; format: functional; conditions: NCI-H23, 48 h, read-out: GI; method in brief: as §2
# [11] = Growth inhibition of human HCC2998 cells at 10 uM after 48 hrs; format: functional; conditions: HCC 2998, 48 h, read-out: GI; method in brief: as §2
# [12] = system: MOLT-4; assay: Growth inhibition of human MOLT4 cells at 10 uM after 48 hrs; format: functional; conditions: MOLT-4, 48 h, read-out: GI; method in brief: as §2
# [13] = system: UACC-62; assay: Growth inhibition of human UACC62 cells at 10 uM after 48 hrs; format: functional; conditions: UACC-62, 48 h, read-out: GI; method in brief: as §1
# [14] = Cytotoxicity against human breast cancer cells at 10 uM after 48 hrs; format: functional; conditions: Cancer cell lines; method in brief: as §2
# [15] = system: K562; assay: Growth inhibition of human K562 cells at 10 uM after 48 hrs; format: functional; conditions: K562, 48 h, read-out: GI; method in brief: as §2
# [16] = Growth inhibition of human OVCAR5 cells at 10 uM after 48 hrs; format: functional; conditions: OVCAR-5, 48 h, read-out: GI; method in brief: as §2
# [17] = system: TK-10; assay: Growth inhibition of human TK10 cells at 10 uM after 48 hrs; format: functional; conditions: TK-10, 48 h, read-out: GI; method in brief: as §1
# [18] = system: A498; assay: Growth inhibition of human A498 cells at 10 uM after 48 hrs; format: functional; conditions: A498, 48 h, read-out: GI; method in brief: as §2
# [19] = target: T1, Dihydrofolate reductase (Bos taurus, UniProt P00376); assay: Inhibition of bovine liver DHFR measured for every 1 min of 10 mins
# T1 sequence (P00376 whole entry): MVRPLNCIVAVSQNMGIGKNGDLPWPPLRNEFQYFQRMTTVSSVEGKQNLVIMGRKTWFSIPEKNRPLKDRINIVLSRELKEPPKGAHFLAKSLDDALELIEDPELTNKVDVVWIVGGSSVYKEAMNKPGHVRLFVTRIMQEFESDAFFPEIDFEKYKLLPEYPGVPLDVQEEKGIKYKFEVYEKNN
# [20] = system: T47D; assay: Growth inhibition of human T47D cells at 10 uM after 48 hrs; format: functional; conditions: read-out: GI; method in brief: as §1
# [21] = system: MDA-MB-231; assay: Growth inhibition of human MDA-MB-231 cells at 10 uM after 48 hrs; format: functional; conditions: MDA-MB-231, 48 h, read-out: GI; method in brief: as §2
# [22] = system: NCI-H460; assay: Growth inhibition of human NCI-H460 cells at 10 uM after 48 hrs; format: functional; conditions: NCI-H460, 48 h, read-out: GI; method in brief: as §2
# [23] = system: PC-3; assay: Growth inhibition of human PC3 cells at 10 uM after 48 hrs; format: functional; conditions: PC-3, 48 h, read-out: GI; method in brief: as §2
# [24] = system: SK-MEL-5; assay: Growth inhibition of human SK-MEL-5 cells at 10 uM after 48 hrs; format: functional; conditions: SK-MEL-5, 48 h, read-out: GI; method in brief: as §1
# [25] = system: SNB-19; assay: Growth inhibition of human SNB19 cells at 10 uM after 48 hrs; format: functional; conditions: SNB-19, 48 h, read-out: GI; method in brief: as §1
# [26] = system: M14; assay: Growth inhibition of human M14 cells at 10 uM after 48 hrs; format: functional; conditions: M14, 48 h, read-out: GI; method in brief: as §2
# [27] = system: HCT-15; assay: Growth inhibition of human HCT15 cells at 10 uM after 48 hrs; format: functional; conditions: HCT-15, 48 h, read-out: GI; method in brief: as §2
# [28] = system: HL-60(TB); assay: Growth inhibition of human HL-60(TB) cells at 10 uM after 48 hrs; format: functional; conditions: HL-60, 48 h, read-out: GI
# Method in brief: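 NCI 60-cell-line human tumour panel covering nine subpanels (leukaemia, non-small cell lung, colon, CNS, melanoma, ovarian, renal, prostate, breast), run at the NCI facility. Primary screen tested a single dose of each compound. Read-out was percent growth of treated cells versus untreated cells, reported from the mean graph as percentage growth inhibition.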
# [29] = Growth inhibition of human EKVX cells at 10 uM after 48 hrs; format: functional; conditions: read-out: GI; method in brief: as §2
# [30] = system: SW-620; assay: Growth inhibition of human SW620 cells at 10 uM after 48 hrs; format: functional; conditions: SW-620, 48 h, read-out: GI; method in brief: as §1
# [31] = system: SK-MEL-28; assay: Growth inhibition of human SK-MEL-28 cells at 10 uM after 48 hrs; format: functional; conditions: SK-MEL-28, 48 h, read-out: GI; method in brief: as §1
# [32] = Growth inhibition of human OVCAR4 cells at 10 uM after 48 hrs; format: functional; conditions: OVCAR-4, 48 h, read-out: GI; method in brief: as §2
# [33] = system: MCF7; assay: Growth inhibition of human MCF7 cells at 10 uM after 48 hrs; format: functional; conditions: MCF7, 48 h, read-out: GI; method in brief: as §2
# [34] = Growth inhibition of human SF539 cells at 10 uM after 48 hrs; format: functional; conditions: SF-539, 48 h, read-out: GI; method in brief: as §1
# [35] = system: OVCAR-3; assay: Growth inhibition of human OVCAR3 cells at 10 uM after 48 hrs; format: functional; conditions: OVCAR-3, 48 h, read-out: GI; method in brief: as §2
# [36] = Growth inhibition of human NCI-ADR-RES cells at 10 uM after 48 hrs; format: functional; conditions: read-out: GI; method in brief: as §2
# [37] = system: SF-268; assay: Growth inhibition of human SF268 cells at 10 uM after 48 hrs; format: functional; conditions: SF-268, 48 h, read-out: GI; method in brief: as §1
# [38] = Growth inhibition of human HOP92 cells at 10 uM after 48 hrs; format: functional; conditions: HOP-92, 48 h, read-out: GI; method in brief: as §2
# [39] = system: SR; assay: Growth inhibition of human SR cells at 10 uM after 48 hrs; format: functional; conditions: read-out: GI; method in brief: as §1
smiles,measurement,setting,value
Clc1ccc(/C=C2\CCCC3=C(c4ccc(Cl)cc4)Nc4ccccc4N=C32)cc1,inhibition of growth at 10 µM,[1],< 30%
same,inhibition of growth at 10 µM,[2],< 30%
same,inhibition of growth at 10 µM,[3],< 30%
same,inhibition of growth at 10 µM,[4],< 30%
same,CC50,[5],64 µM
same,GI50,[5],3.3 µM
same,TGI,[5],29.1 µM
same,inhibition of growth at 10 µM,[6],< 30%
same,inhibition of growth at 10 µM,[7],< 30%
same,inhibition of growth at 10 µM,[8],< 30%
same,inhibition of growth at 10 µM,[9],< 30%
same,inhibition of growth at 10 µM,[10],< 30%
same,inhibition of growth at 10 µM,[11],< 30%
same,inhibition of growth at 10 µM,[12],34.2%
same,inhibition of growth at 10 µM,[13],< 30%
same,GI50,[14],4.6 µM
same,LC50 (concentration killing 50% of cells),[14],88.1 µM
same,TGI,[14],58.2 µM
same,inhibition of growth at 10 µM,[15],52.8%
same,inhibition of growth at 10 µM,[16],< 30%
same,inhibition of growth at 10 µM,[17],< 30%
same,inhibition of growth at 10 µM,[18],32.8%
same,IC50,[19],0.3 µM
same,inhibition of growth at 10 µM,[20],< 30%
same,inhibition of growth at 10 µM,[21],< 30%
same,inhibition of growth at 10 µM,[22],< 30%
same,inhibition of growth at 10 µM,[23],< 30%
same,inhibition of growth at 10 µM,[24],< 30%
same,inhibition of growth at 10 µM,[25],< 30%
same,inhibition of growth at 10 µM,[26],70.9%
same,inhibition of growth at 10 µM,[27],36.4%
same,inhibition of growth at 10 µM,[28],< 30%
same,inhibition of growth at 10 µM,[29],< 30%
same,inhibition of growth at 10 µM,[30],58.6%
same,inhibition of growth at 10 µM,[31],< 30%
same,inhibition of growth at 10 µM,[32],< 30%
same,inhibition of growth at 10 µM,[33],64.2%
same,inhibition of growth at 10 µM,[34],< 30%
same,inhibition of growth at 10 µM,[35],33%
same,inhibition of growth at 10 µM,[36],< 30%
same,inhibition of growth at 10 µM,[37],< 30%
same,inhibition of growth at 10 µM,[38],39.4%
same,inhibition of growth at 10 µM,[39],78.5%
COc1ccc(/C=C2\CCCc3c2nc(N)nc3-c2ccc(OC)c(OC)c2)cc1OC,inhibition of growth at 10 µM,[1],37.1%
same,inhibition of growth at 10 µM,[2],53.8%
same,inhibition of growth at 10 µM,[3],41.2%
same,inhibition of growth at 10 µM,[4],36.1%
same,CC50,[5],93.6 µM
same,GI50,[5],7.8 µM
same,TGI,[5],66.7 µM
same,inhibition of growth at 10 µM,[6],< 30%
same,inhibition of growth at 10 µM,[7],42.9%
same,inhibition of growth at 10 µM,[8],55.9%
same,inhibition of growth at 10 µM,[9],< 30%
same,inhibition of growth at 10 µM,[10],50.7%
same,inhibition of growth at 10 µM,[11],< 30%
same,inhibition of growth at 10 µM,[12],46.9%
same,inhibition of growth at 10 µM,[13],47.2%
same,GI50,[14],3.9 µM
same,LC50 (concentration killing 50% of cells),[14],> 100 µM
same,TGI,[14],87.3 µM
same,inhibition of growth at 10 µM,[15],44%
same,inhibition of growth at 10 µM,[16],< 30%
same,inhibition of growth at 10 µM,[17],< 30%
same,inhibition of growth at 10 µM,[18],< 30%
same,IC50,[19],14 µM
same,inhibition of growth at 10 µM,[20],< 30%
same,inhibition of growth at 10 µM,[21],< 30%
same,inhibition of growth at 10 µM,[22],35.4%
same,inhibition of growth at 10 µM,[23],38.5%
same,inhibition of growth at 10 µM,[24],60.3%
same,inhibition of growth at 10 µM,[25],< 30%
same,inhibition of growth at 10 µM,[26],42.7%
same,inhibition of growth at 10 µM,[27],64.1%
same,inhibition of growth at 10 µM,[28],57.7%
same,inhibition of growth at 10 µM,[29],< 30%
same,inhibition of growth at 10 µM,[30],59.3%
same,inhibition of growth at 10 µM,[31],34.7%
same,inhibition of growth at 10 µM,[32],46.7%
same,inhibition of growth at 10 µM,[33],72.4%
same,inhibition of growth at 10 µM,[34],< 30%
same,inhibition of growth at 10 µM,[35],89.2%
same,inhibition of growth at 10 µM,[36],74.9%
same,inhibition of growth at 10 µM,[37],36.2%
same,inhibition of growth at 10 µM,[38],< 30%
same,inhibition of growth at 10 µM,[39],71.9%
